According to ChEMBL document CHEMBL1671641, “1,5-benzodiazepines, a novel class of hepatitis C virus polymerase nonnucleoside inhibitors” (Antimicrob Agents Chemother, 2008):

How the values were obtained:
[1] = tested on: Hepatitis C virus; test: Antiviral activity against Hepatitis C virus 1b infected in human HuH7 cells assessed as inhibition of viral replication after 3 days by luciferase reporter assay; assay type: functional, organism-based, Hepacivirus hominis, genotype 1b, Huh-7; conditions: Hepatitis C virus, genotype 1b, Huh-7, 72 h
Method in brief: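 HCV 1b subgenomic luciferase reporter replicon (clone ET) cells, 2,500 per well, were exposed to a nine-point 1/4 dilution series for 3 days. Replication was read as luciferase activity. Values are means ± SD from 2 to 23 independent experiments run in quadruplicate.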

[2] = molecular target: T1, DNA polymerase subunit gamma-1 (Homo sapiens) (UniProt P54098); test: Inhibition of human DNA polymerase gamma at 100 uM
T1 sequence (whole entry): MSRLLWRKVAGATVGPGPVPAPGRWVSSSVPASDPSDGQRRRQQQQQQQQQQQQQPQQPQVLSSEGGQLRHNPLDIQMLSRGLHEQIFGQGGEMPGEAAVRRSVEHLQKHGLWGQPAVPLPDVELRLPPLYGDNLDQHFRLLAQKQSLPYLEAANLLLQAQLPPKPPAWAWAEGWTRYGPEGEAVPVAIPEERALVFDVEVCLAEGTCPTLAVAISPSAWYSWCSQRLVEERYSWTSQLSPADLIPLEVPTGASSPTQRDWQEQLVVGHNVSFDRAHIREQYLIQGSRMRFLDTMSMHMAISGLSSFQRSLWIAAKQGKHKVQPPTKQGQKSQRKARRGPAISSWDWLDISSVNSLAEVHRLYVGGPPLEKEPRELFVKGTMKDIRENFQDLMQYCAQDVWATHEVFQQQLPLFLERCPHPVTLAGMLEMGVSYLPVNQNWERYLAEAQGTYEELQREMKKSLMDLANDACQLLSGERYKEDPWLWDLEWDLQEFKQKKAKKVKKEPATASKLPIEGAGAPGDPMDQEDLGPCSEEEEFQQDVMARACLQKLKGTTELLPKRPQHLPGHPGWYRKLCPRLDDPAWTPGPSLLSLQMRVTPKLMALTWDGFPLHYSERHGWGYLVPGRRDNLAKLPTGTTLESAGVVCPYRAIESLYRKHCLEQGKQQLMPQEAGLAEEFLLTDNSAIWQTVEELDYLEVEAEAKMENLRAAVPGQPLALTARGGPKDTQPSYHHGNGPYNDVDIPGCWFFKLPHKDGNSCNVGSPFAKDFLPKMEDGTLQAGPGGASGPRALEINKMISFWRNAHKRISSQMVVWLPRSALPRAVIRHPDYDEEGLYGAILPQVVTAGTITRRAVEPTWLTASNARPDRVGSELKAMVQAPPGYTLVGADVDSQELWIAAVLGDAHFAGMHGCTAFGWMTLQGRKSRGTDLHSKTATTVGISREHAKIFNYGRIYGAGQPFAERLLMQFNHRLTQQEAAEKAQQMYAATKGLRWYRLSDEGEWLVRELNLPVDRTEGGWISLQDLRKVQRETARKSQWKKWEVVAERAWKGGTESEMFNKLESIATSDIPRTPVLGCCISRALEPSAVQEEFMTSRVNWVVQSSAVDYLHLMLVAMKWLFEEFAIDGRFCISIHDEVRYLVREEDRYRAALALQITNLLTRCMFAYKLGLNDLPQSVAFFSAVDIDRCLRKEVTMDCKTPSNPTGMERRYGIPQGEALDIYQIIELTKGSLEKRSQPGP
Method in brief: (§1)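 Each enzyme–compound pair was tested in duplicate over 0.8 to 100 μM, with 100 μM as the highest dose. Each run included a no-inhibitor control, a solvent dilution (0.016 to 2% DMSO) and the relevant reference inhibitor. Percent inhibition at 100 μM was recorded for polymerase γ.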

[3] = molecular target: Human immunodeficiency virus type 1 reverse transcriptase (Human immunodeficiency virus 1, UniProt Q72547); test: Inhibition of Human immunodeficiency virus 1 reverse transcriptase expressed in Escherichia coli by scintillation proximity assay
Method in brief: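 N-terminal His6 HIV-1 RT was expressed in E. coli BL21(DE3), induced overnight at 37°C with 0.4 mM IPTG. The homodimer was purified by Ni-NTA and heparin chromatography. Activity was measured by scintillation proximity assay at 2.5 nM enzyme, with efavirenz as reference inhibitor.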

[4] = Cytotoxicity against CMV-Luc transfected human HuH7 cells after 5 days; assay type: cell-based, Huh-7; conditions: CMV-Luc transfected HuH7 cells
[5] = molecular target: T2, DNA polymerase alpha catalytic subunit (Homo sapiens, UniProt P09884); test: Inhibition of human DNA polymerase alpha; method in brief: as §1
T2 sequence (P09884 whole entry): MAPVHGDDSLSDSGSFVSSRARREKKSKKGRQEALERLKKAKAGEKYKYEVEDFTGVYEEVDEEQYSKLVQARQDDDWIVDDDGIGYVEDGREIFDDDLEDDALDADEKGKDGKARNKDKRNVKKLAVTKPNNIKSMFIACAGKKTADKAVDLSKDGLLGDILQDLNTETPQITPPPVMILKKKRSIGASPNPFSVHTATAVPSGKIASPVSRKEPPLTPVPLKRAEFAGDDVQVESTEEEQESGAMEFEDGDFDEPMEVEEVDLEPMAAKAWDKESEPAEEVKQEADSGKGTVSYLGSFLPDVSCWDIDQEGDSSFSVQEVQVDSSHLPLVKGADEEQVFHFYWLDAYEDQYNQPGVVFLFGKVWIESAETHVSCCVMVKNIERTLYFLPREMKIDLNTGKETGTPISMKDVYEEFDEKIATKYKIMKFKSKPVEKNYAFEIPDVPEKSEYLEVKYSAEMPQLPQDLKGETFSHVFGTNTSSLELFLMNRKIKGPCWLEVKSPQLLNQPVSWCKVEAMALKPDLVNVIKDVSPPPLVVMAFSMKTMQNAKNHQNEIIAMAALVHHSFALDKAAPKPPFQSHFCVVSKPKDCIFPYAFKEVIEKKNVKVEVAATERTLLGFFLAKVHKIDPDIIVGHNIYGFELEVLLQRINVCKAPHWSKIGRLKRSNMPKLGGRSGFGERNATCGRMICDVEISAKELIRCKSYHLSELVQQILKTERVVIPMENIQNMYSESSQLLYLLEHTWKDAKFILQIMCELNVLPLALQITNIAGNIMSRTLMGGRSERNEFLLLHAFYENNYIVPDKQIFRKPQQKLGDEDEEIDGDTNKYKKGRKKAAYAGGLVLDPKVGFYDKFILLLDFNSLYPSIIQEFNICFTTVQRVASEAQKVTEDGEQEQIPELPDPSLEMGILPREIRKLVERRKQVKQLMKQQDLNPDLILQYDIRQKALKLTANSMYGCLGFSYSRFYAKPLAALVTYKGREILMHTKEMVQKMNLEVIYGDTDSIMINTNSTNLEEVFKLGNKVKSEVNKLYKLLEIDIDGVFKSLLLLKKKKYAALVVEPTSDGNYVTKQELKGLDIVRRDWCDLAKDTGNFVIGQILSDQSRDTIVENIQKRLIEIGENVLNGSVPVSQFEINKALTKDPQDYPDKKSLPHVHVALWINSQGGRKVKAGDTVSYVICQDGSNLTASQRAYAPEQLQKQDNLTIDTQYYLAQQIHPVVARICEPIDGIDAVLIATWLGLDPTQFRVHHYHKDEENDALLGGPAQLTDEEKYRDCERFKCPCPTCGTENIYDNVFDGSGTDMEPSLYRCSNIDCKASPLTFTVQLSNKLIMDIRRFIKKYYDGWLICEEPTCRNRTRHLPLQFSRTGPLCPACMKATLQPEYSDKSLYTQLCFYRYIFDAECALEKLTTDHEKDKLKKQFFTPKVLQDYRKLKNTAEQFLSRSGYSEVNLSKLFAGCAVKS

[6] = molecular target: DNA polymerase beta (Homo sapiens, UniProt P06746); test: Inhibition of human DNA polymerase beta; method in brief: as §1
[7] = Inhibition of Dengue virus RNA-dependent RNA polymerase; method in brief: as §1
[8] = Cytotoxicity against LTR-Luc transfected human MT4 cells […] after 3 days by ATPLite assay; assay type: cell-based
[9] = molecular target: T3, DNA polymerase subunit gamma-1 (Homo sapiens, UniProt P54098); test: Inhibition of human DNA polymerase gamma; method in brief: as §1
T3 sequence (P54098 whole entry): T1 sequence (whole entry)

- EC50 [1]: > 32 µM
- inhibition [2]: 30%
- IC50 [3]: > 32 µM
- IC50 [5]: > 100 µM
- IC50 [6]: > 100 µM
- IC50 [7]: > 100 µM
- IC50 [9]: > 100 µM
Structure (SMILES): CC(=O)N1c2ccccc2NC2=C(C(=O)CC(C)(C)C2)C1c1ccc(Cl)cc1Cl (centres undefined)
- CC50 at 120 h [4]: 32 µM
- CC50 at 72 h [8]: 32 µM
